# Reference: ChEMBL document CHEMBL1833793 (Bioorg Med Chem Lett, 2011)
# Calls of active or inactive are those of the source. The calls are words filed in the database; no cut-off is given here.
# Legend:
# [1] = target: T1, Neuropeptide Y receptor type 5 (Homo sapiens, UniProt Q15761); assay: Antagonist activity at human NPY5 receptor assessed as calcium mobilization by FLIPR assay; type: functional
# T1 sequence (Q15761 whole entry): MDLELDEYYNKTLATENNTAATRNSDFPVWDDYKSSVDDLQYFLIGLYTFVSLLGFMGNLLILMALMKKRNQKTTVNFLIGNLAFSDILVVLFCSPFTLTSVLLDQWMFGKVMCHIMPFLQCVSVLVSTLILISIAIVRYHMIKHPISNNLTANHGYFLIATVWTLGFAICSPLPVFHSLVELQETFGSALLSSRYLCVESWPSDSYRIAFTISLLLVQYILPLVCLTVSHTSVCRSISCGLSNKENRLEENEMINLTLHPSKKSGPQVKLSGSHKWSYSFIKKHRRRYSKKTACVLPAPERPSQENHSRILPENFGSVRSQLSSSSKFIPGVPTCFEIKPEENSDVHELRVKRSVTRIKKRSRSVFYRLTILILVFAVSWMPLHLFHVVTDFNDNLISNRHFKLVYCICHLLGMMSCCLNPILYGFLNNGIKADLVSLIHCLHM
# [2] = target: T2, Neuropeptide Y receptor type 1 (Homo sapiens, UniProt P25929); assay: Antagonist activity at human NPY1 receptor assessed as calcium mobilization by FLIPR assay; type: functional
# T2 sequence (P25929 whole entry): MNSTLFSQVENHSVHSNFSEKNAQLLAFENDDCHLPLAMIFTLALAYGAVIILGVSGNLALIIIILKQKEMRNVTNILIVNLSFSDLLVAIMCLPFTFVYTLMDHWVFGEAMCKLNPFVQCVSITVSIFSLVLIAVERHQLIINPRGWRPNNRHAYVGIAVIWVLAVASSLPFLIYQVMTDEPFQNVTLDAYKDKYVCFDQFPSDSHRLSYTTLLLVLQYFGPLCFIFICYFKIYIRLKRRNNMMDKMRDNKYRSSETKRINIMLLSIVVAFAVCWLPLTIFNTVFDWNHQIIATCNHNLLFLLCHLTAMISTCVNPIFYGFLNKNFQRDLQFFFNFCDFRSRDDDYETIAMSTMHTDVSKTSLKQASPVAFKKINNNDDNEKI
# [3] = Drug uptake in rat brain at 10 mg/kg, po after 4 hrs; type: ADME, organism-based; set-up: dose 10 mg/kg, route oral; details: read-out: Drug uptake
# How it was run: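 Rat single oral dose of 10 mg/kg, two animals; plasma and brain homogenate levels measured at 4 h and averaged; quantification limit 2 ng/mL plasma, 2 ng/g brain.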
# [4] = target: 5-hydroxytryptamine receptor 2B (Homo sapiens, UniProt P41595); assay: Binding affinity to human 5HT2B receptor
# 5-hydroxytryptamine receptor 2B, sequence (P41595 whole entry): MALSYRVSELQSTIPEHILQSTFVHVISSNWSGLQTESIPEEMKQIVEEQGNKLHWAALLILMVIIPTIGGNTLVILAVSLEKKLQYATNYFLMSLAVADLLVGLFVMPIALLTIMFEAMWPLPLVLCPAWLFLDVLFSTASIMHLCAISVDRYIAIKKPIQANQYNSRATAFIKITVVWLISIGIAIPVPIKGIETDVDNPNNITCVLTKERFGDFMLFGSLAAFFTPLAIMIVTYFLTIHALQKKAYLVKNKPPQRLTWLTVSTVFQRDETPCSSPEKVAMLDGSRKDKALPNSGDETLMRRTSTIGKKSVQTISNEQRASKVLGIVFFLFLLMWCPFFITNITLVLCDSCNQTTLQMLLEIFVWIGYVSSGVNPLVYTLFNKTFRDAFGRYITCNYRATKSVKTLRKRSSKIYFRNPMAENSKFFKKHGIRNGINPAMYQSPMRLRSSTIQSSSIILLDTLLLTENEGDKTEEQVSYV
# [5] = Plasma protein binding in human; type: ADME, cell-free; details: read-out: PPB (converted)
# Cytochrome P450 2C9 = Cytochrome P450 2C9 (Homo sapiens, UniProt P11712); assay: Inhibition of CYP2C9; type: ADME
# Cytochrome P450 2C9, sequence (P11712 whole entry): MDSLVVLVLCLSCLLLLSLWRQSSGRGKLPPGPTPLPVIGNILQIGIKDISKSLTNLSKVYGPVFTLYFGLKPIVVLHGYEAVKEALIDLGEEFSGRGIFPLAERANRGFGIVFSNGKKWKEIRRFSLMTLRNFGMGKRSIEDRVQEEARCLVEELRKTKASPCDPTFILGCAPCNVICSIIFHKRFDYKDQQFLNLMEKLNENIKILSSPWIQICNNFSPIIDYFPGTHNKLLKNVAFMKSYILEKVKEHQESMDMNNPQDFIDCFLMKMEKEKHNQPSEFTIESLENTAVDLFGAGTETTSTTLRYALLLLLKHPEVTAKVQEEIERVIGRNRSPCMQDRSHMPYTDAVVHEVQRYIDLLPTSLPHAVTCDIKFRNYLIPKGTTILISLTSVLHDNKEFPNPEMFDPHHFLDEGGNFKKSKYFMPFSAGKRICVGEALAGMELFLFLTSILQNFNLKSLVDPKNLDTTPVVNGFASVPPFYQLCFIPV
# Cytochrome P450 2C19 = Cytochrome P450 2C19 (Homo sapiens, UniProt P33261); assay: Inhibition of CYP2C19; type: ADME
# Cytochrome P450 2C19, sequence (P33261 whole entry): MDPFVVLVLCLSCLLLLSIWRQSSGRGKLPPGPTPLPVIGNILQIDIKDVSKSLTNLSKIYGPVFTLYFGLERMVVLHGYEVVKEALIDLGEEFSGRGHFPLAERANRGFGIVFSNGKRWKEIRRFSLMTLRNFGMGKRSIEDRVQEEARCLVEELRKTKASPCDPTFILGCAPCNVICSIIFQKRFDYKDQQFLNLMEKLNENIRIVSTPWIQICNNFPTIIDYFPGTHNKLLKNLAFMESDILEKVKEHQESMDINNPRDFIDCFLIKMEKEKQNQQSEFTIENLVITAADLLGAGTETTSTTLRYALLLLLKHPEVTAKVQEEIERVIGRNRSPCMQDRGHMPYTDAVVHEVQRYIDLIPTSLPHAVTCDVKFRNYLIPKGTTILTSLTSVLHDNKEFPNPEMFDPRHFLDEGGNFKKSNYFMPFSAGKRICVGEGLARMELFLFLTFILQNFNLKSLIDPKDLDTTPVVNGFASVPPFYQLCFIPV
# [6] = Apparent permeability from apical to basolateral side of the human Caco2 cells; type: ADME, cell-based; details: Caco-2
# [7] = Apparent permeability from basolateral to apical side of the human Caco2 cells; type: ADME, cell-based; details: Caco-2
# [8] = Oral bioavailability in Sprague-Dawley rat at 2 mg/kg by HPLC analysis; type: ADME, organism-based; details: in vivo
# How it was run: (§1)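 Male Sprague-Dawley rats (200–250 g, n = 2) with jugular and carotid cannulae, dosed 1 mg/kg iv and 2 mg/kg po in crossover after 24 h washout. Vehicle was 20% beta cyclodextrin, pH adjusted with methanesulfonic acid to give a solution. Automated serial blood sampling took 12 time points over 24 h. Plasma was quantified by HPLC-MS/MS, with noncompartmental analysis.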
# [9] = Plasma clearance in Sprague-Dawley rat at 1 mg/kg, iv and 2 mg/kg, po by HPLC analysis; type: ADME, organism-based; how it was run: as §1
# [10] = Volume of distribution at steady state in Sprague-Dawley rat at 1 mg/kg, iv and 2 mg/kg, po by HPLC analysis; type: ADME, organism-based; details: in vivo, read-out: Vdss; how it was run: as §1
# Rattus norvegicus = species: Rattus norvegicus; assay: Inhibition of food intake in rat after 24 hrs starvation; type: functional, organism-based
# [11] = Plasma concentration in cPP-induced feeding rat model at 3 mg/kg, po after 4 hrs; type: ADME, organism-based; set-up: dose 3 mg/kg, route oral
# How it was run: (§2)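 Satellite rats (n = 2/dose per week), cannulated in the lateral cerebral ventricle for the feeding study, dosed orally at 3, 10 or 30 mg/kg as a suspension in 20% HP-β-cyclodextrin. Plasma was sampled 1, 2, 4, 6 or 24 h after dosing, alongside i.c.v. cPP (0.6 nmol) feeding tests. Values are given as mean with SD.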
# [12] = Plasma concentration in cPP-induced feeding rat model at 3 mg/kg, po after 6 hrs; type: ADME, organism-based; set-up: dose 3 mg/kg, route oral; how it was run: as §2
# [13] = Drug uptake in brain of cPP-induced feeding rat model at 3 mg/kg, po after 1 hr; type: ADME, organism-based; set-up: dose 3 mg/kg, route oral; details: read-out: Drug uptake
# How it was run: (§3)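 Satellite rats (n = 2/dose) sampled each week alongside the cPP feeding test; Lu-series dosed po at 3, 10 or 30 mg/kg as suspension in 20% HP-β-cyclodextrin; plasma (ng/mL) and brain tissue (ng/g) levels taken at 1, 2, 4, 6 and 24 h post-dose; mean ± SD reported.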
# [14] = Drug uptake in brain of cPP-induced feeding rat model at 3 mg/kg, po after 2 hrs; type: ADME, organism-based; set-up: dose 3 mg/kg, route oral; details: read-out: Drug uptake; how it was run: as §3
# [15] = Drug uptake in brain of cPP-induced feeding rat model at 3 mg/kg, po after 4 hrs; type: ADME, organism-based; set-up: dose 3 mg/kg, route oral; details: read-out: Drug uptake; how it was run: as §3
# [16] = Drug uptake in brain of cPP-induced feeding rat model at 3 mg/kg, po after 6 hrs; type: ADME, organism-based; set-up: dose 3 mg/kg, route oral; details: read-out: Drug uptake; how it was run: as §3
# [17] = Plasma concentration in cPP-induced feeding rat model at 10 mg/kg, po after 2 hrs; type: ADME, organism-based; set-up: dose 10 mg/kg, route oral; how it was run: as §3
# [18] = Plasma concentration in cPP-induced feeding rat model at 10 mg/kg, po after 4 hrs; type: ADME, organism-based; set-up: dose 10 mg/kg, route oral; how it was run: as §3
# [19] = Plasma concentration in cPP-induced feeding rat model at 10 mg/kg, po after 6 hrs; type: ADME, organism-based; set-up: dose 10 mg/kg, route oral; how it was run: as §3
# [20] = Drug uptake in brain of cPP-induced feeding rat model at 10 mg/kg, po after 4 hrs; type: ADME, organism-based; set-up: dose 10 mg/kg, route oral; details: read-out: Drug uptake; how it was run: as §3
# [21] = Plasma concentration in cPP-induced feeding rat model at 30 mg/kg, po after 1 hr; type: ADME, organism-based; set-up: dose 30 mg/kg, route oral; how it was run: as §2
# [22] = Plasma concentration in cPP-induced feeding rat model at 30 mg/kg, po after 6 hrs; type: ADME, organism-based; set-up: dose 30 mg/kg, route oral; how it was run: as §2
# [23] = Drug uptake in brain of cPP-induced feeding rat model at 30 mg/kg, po after 1 hr; type: ADME, organism-based; set-up: dose 30 mg/kg, route oral; details: read-out: Drug uptake; how it was run: as §3
# [24] = Drug uptake in brain of cPP-induced feeding rat model at 30 mg/kg, po after 2 hrs; type: ADME, organism-based; set-up: dose 30 mg/kg, route oral; details: read-out: Drug uptake; how it was run: as §3
# [25] = Drug uptake in brain of cPP-induced feeding rat model at 30 mg/kg, po after 6 hrs; type: ADME, organism-based; set-up: dose 30 mg/kg, route oral; details: read-out: Drug uptake; how it was run: as §3
# Brain = assay: Free drug level in brain of cPP-induced feeding rat model; type: ADME, tissue-based; details: in vivo
# [26] = Oral bioavailability in mouse at 2 mg/kg by HPLC analysis; type: ADME, organism-based; details: in vivo
# [27] = Plasma clearance in mouse at 1 mg/kg, iv and 2 mg/kg, po by HPLC analysis; type: ADME, organism-based
# [28] = target: T1, Neuropeptide Y receptor type 5; assay: Binding affinity to human NPY5 receptor
smiles,measurement,setting,value
CS(=O)(=O)NC[C@H]1CC[C@H](Nc2nc3c(s2)CCSc2ccccc2-3)CC1,IC50,[1],1.8 nM
same,IC50,[2],> 1000 nM
same,concentration at 4 h,[3],460 ng/g
same,Ki,[4],245 nM
same,fraction unbound,[5],0.018
same,IC50,Cytochrome P450 2C9,> 10000 nM
same,IC50,Cytochrome P450 2C19,> 10000 nM
same,Papp A→B,[6],36.7 ×10⁻⁶ cm/s
same,Papp B→A,[7],40.4 ×10⁻⁶ cm/s
same,bioavailability,[8],92%
same,clearance,[9],18.3 mL/min/kg
same,Vd,[10],3.3 L/kg
same,inhibition,Rattus norvegicus,inactive
same,concentration at 4 h,[11],52 ng/mL
same,concentration at 6 h,[12],30 ng/mL
same,concentration at 1 h,[13],54 ng/g
same,concentration at 2 h,[14],87 ng/g
same,concentration at 4 h,[15],52 ng/g
same,concentration at 6 h,[16],30 ng/g
same,concentration at 2 h,[17],260 ng/mL
same,concentration at 4 h,[18],141 ng/mL
same,concentration at 6 h,[19],46 ng/mL
same,concentration at 4 h,[20],172 ng/g
same,concentration at 1 h,[21],267 ng/mL
same,concentration at 6 h,[22],181 ng/mL
same,concentration at 1 h,[23],288 ng/g
same,concentration at 2 h,[24],319 ng/g
same,concentration at 6 h,[25],401 ng/g
same,Drug uptake,Brain,0.4 nM
same,bioavailability,[26],42%
same,clearance,[27],5 mL/min/kg
same,Ki,[28],1.5 nM
